# Assay results taken from ChEMBL document CHEMBL1926614, “Substituted thiazoles V. synthesis and antitumor activity of novel thiazolo[2,3-b]quinazoline and pyrido[4,3-d]thiazolo[3,2-a]pyrimidine analogues” (2012).
# Tests used:
# Format in all cases: functional
# [1] = tested on: SK-MEL-28; assay: Growth inhibition of human SK-MEL-28 cells at 10 uM after 48 hrs by coulter counting; conditions: SK-MEL-28, 48 h, read-out: GI
# How it was run: (§1)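 Single-dose primary screen across the full NCI 60-cell-line panel. Stocks were made in DMSO and diluted in PBS to a final DMSO below 1%. Cultures at 6 × 10⁴ cells/ml were run in duplicate wells alongside PBS/DMSO vehicle controls at 37 °C in humidified 5% CO₂. Data were expressed as percent growth of treated cells.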
# [2] = tested on: M14; assay: Growth inhibition of human M14 cells at 10 uM after 48 hrs by coulter counting; conditions: M14, 48 h, read-out: GI; how it was run: as §1
# [3] = tested on: TK-10; assay: Growth inhibition of human TK10 cells at 10 uM after 48 hrs by coulter counting; conditions: TK-10, 48 h, read-out: GI
# How it was run: (§2)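 Single-dose screen in the NCI 60 human tumor cell line panel (nine subpanels). Compounds dissolved in DMSO and diluted in phosphate buffered saline, keeping final DMSO below 1%. Added in duplicate wells to cells at 6 × 10⁴ cells/ml. Controls held PBS and DMSO at matching dilutions. Incubated at 37 °C, humidified, 5% CO₂. Reported as percent growth of treated cells.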
# [4] = tested on: HL-60(TB); assay: Growth inhibition of human HL-60(TB) cells at 10 uM after 48 hrs by coulter counting; conditions: HL-60, 48 h, read-out: GI
# How it was run: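 Test compound was dissolved in DMSO and diluted in phosphate-buffered saline to a final DMSO level below 1%. Dilutions were plated in duplicate with cell culture at 6 × 10⁴ cells/ml. Vehicle controls held PBS and DMSO at matching dilutions. Incubation was at 37 °C, humidified, under 5% CO₂. Data were reported as percent growth of treated cells.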
# [5] = tested on: MDA-MB-435; assay: Growth inhibition of human MDA-MB-435 cells at 10 uM after 48 hrs by coulter counting; conditions: MDA-MB-435, 48 h, read-out: GI; how it was run: as §1
# [6] = tested on: NCI-H226; assay: Growth inhibition of human NCI-H226 cells at 10 uM after 48 hrs by coulter counting; conditions: NCI-H226, 48 h, read-out: GI; how it was run: as §1
# [7] = tested on: SK-MEL-2; assay: Growth inhibition of human SK-MEL-2 cells at 10 uM after 48 hrs by coulter counting; conditions: SK-MEL-2, 48 h, read-out: GI; how it was run: as §1
# [8] = tested on: KM12; assay: Growth inhibition of human KM12 cells at 10 uM after 48 hrs by coulter counting; conditions: KM12, 48 h, read-out: GI; how it was run: as §1
# [9] = tested on: ACHN; assay: Growth inhibition of human ACHN cells at 10 uM after 48 hrs by coulter counting; conditions: read-out: GI; how it was run: as §1
# [10] = tested on: NCI-H522; assay: Growth inhibition of human NCI-H522 cells at 10 uM after 48 hrs by coulter counting; conditions: NCI-H522, 48 h, read-out: GI; how it was run: as §1
# [11] = tested on: UO-31; assay: Growth inhibition of human UO31 cells at 10 uM after 48 hrs by coulter counting; conditions: UO-31, 48 h, read-out: GI; how it was run: as §2
# [12] = tested on: RPMI-8226; assay: Growth inhibition of human RPMI8226 cells at 10 uM after 48 hrs by coulter counting; conditions: RPMI-8226, 48 h, read-out: GI; how it was run: as §1
# [13] = tested on: DU-145; assay: Growth inhibition of human DU145 cells at 10 uM after 48 hrs by coulter counting; conditions: DU-145, 48 h, read-out: GI; how it was run: as §1
# [14] = tested on: HCT-116; assay: Growth inhibition of human HCT116 cells at 10 uM after 48 hrs by coulter counting; conditions: HCT-116, 48 h, read-out: GI; how it was run: as §1
# [15] = Growth inhibition of human NCI-322M cells at 10 uM after 48 hrs by coulter counting; conditions: read-out: GI; how it was run: as §1
# [16] = tested on: OVCAR-8; assay: Growth inhibition of human OVCAR8 cells at 10 uM after 48 hrs by coulter counting; conditions: OVCAR-8, 48 h, read-out: GI; how it was run: as §1
# [17] = tested on: NCI-H460; assay: Growth inhibition of human NCI-H460 cells at 10 uM after 48 hrs by coulter counting; conditions: NCI-H460, 48 h, read-out: GI; how it was run: as §1
# [18] = tested on: UACC-62; assay: Growth inhibition of human UACC62 cells at 10 uM after 48 hrs by coulter counting; conditions: UACC-62, 48 h, read-out: GI; how it was run: as §2
# [19] = tested on: T47D; assay: Growth inhibition of human T47D cells at 10 uM after 48 hrs by coulter counting; conditions: read-out: GI; how it was run: as §2
# [20] = tested on: SNB-75; assay: Growth inhibition of human SNB75 cells at 10 uM after 48 hrs by coulter counting; conditions: SNB-75, 48 h, read-out: GI; how it was run: as §1
# [21] = tested on: A498; assay: Growth inhibition of human A498 cells at 10 uM after 48 hrs by coulter counting; conditions: A498, 48 h, read-out: GI; how it was run: as §1
# [22] = tested on: 786-0; assay: Growth inhibition of human 786-0 cells at 10 uM after 48 hrs by coulter counting; conditions: 786-0, 48 h, read-out: GI; how it was run: as §1
# [23] = tested on: HCT-15; assay: Growth inhibition of human HCT15 cells at 10 uM after 48 hrs by coulter counting; conditions: HCT-15, 48 h, read-out: GI; how it was run: as §1
# [24] = tested on: NCI-H23; assay: Growth inhibition of human NCI-H23 cells at 10 uM after 48 hrs by coulter counting; conditions: NCI-H23, 48 h, read-out: GI; how it was run: as §1
# [25] = tested on: EKVX; assay: Growth inhibition of human EKVX cells at 10 uM after 48 hrs by coulter counting; conditions: read-out: GI; how it was run: as §1
# [26] = tested on: A549; assay: Growth inhibition of human A549 cells at 10 uM after 48 hrs by coulter counting; conditions: A549, 48 h, read-out: GI; how it was run: as §1
# [27] = tested on: SN12C; assay: Growth inhibition of human SN12C cells at 10 uM after 48 hrs by coulter counting; conditions: read-out: GI; how it was run: as §1
# [28] = tested on: NCI/ADR-RES; assay: Growth inhibition of human NCI/ADR-RES cells at 10 uM after 48 hrs by coulter counting; conditions: read-out: GI; how it was run: as §1
# [29] = tested on: SNB-19; assay: Growth inhibition of human SNB19 cells at 10 uM after 48 hrs by coulter counting; conditions: SNB-19, 48 h, read-out: GI; how it was run: as §1
# [30] = tested on: CCRF-CEM; assay: Growth inhibition of human CCRF-CEM cells at 10 uM after 48 hrs by coulter counting; conditions: read-out: GI; how it was run: as §1
# [31] = tested on: U-251; assay: Growth inhibition of human U251 cells at 10 uM after 48 hrs by coulter counting; conditions: U-251, 48 h, read-out: GI; how it was run: as §2
# [32] = tested on: CAKI-1; assay: Growth inhibition of human Caki1 cells at 10 uM after 48 hrs by coulter counting; conditions: CAKI-1, 48 h, read-out: GI; how it was run: as §1
# [33] = tested on: SK-MEL-5; assay: Growth inhibition of human SK-MEL-5 cells at 10 uM after 48 hrs by coulter counting; conditions: SK-MEL-5, 48 h, read-out: GI; how it was run: as §1
# [34] = tested on: LOX IMVI; assay: Growth inhibition of human LOXIMVI cells at 10 uM after 48 hrs by coulter counting; conditions: read-out: GI; how it was run: as §1
# [35] = tested on: SF-295; assay: Growth inhibition of human SF295 cells at 10 uM after 48 hrs by coulter counting; conditions: SF-295, 48 h, read-out: GI; how it was run: as §1
# [36] = tested on: MOLT-4; assay: Growth inhibition of human MOLT4 cells at 10 uM after 48 hrs by coulter counting; conditions: MOLT-4, 48 h, read-out: GI; how it was run: as §1
# [37] = tested on: HT-29; assay: Growth inhibition of human HT-29 cells at 10 uM after 48 hrs by coulter counting; conditions: HT-29, 48 h, read-out: GI; how it was run: as §1
# [38] = tested on: UACC-257; assay: Growth inhibition of human UACC257 cells at 10 uM after 48 hrs by coulter counting; conditions: UACC-257, 48 h, read-out: GI; how it was run: as §2
# [39] = tested on: MCF7; assay: Growth inhibition of human MCF7 cells at 10 uM after 48 hrs by coulter counting; conditions: MCF7, 48 h, read-out: GI; how it was run: as §1
# [40] = tested on: K562; assay: Growth inhibition of human K562 cells at 10 uM after 48 hrs by coulter counting; conditions: K562, 48 h, read-out: GI; how it was run: as §1
# [41] = tested on: SF-268; assay: Growth inhibition of human SF268 cells at 10 uM after 48 hrs by coulter counting; conditions: SF-268, 48 h, read-out: GI; how it was run: as §1
# [42] = tested on: HOP-62; assay: Growth inhibition of human HOP62 cells at 10 uM after 48 hrs by coulter counting; conditions: HOP-62, 48 h, read-out: GI; how it was run: as §1
# [43] = tested on: BT-549; assay: Growth inhibition of human BT549 cells at 10 uM after 48 hrs by coulter counting; conditions: BT-549, 48 h, read-out: GI; how it was run: as §1
smiles,measurement,setting,value
CCN1CC2=C(N=C3SC=C(C)N3C2c2cccs2)/C(=C/c2cccs2)C1 (stereo not drawn),inhibition of growth at 10 µM,[1],> 10%
same,inhibition of growth at 10 µM,[2],> 10%
same,inhibition of growth at 10 µM,[3],> 10%
same,inhibition of growth at 10 µM,[4],> 10%
same,inhibition of growth at 10 µM,[5],> 10%
same,inhibition of growth at 10 µM,[6],> 10%
same,inhibition of growth at 10 µM,[7],> 10%
same,inhibition of growth at 10 µM,[8],> 10%
same,inhibition of growth at 10 µM,[9],> 10%
same,inhibition of growth at 10 µM,[10],> 10%
same,inhibition of growth at 10 µM,[11],21.8%
same,inhibition of growth at 10 µM,[12],> 10%
same,inhibition of growth at 10 µM,[13],> 10%
same,inhibition of growth at 10 µM,[14],> 10%
same,inhibition of growth at 10 µM,[15],> 10%
same,inhibition of growth at 10 µM,[16],> 10%
same,inhibition of growth at 10 µM,[17],> 10%
same,inhibition of growth at 10 µM,[18],> 10%
same,inhibition of growth at 10 µM,[19],> 10%
same,inhibition of growth at 10 µM,[20],13.6%
same,inhibition of growth at 10 µM,[21],> 10%
same,inhibition of growth at 10 µM,[22],> 10%
same,inhibition of growth at 10 µM,[23],> 10%
same,inhibition of growth at 10 µM,[24],> 10%
same,inhibition of growth at 10 µM,[25],17.7%
same,inhibition of growth at 10 µM,[26],> 10%
same,inhibition of growth at 10 µM,[27],> 10%
same,inhibition of growth at 10 µM,[28],> 10%
same,inhibition of growth at 10 µM,[29],> 10%
same,inhibition of growth at 10 µM,[30],> 10%
same,inhibition of growth at 10 µM,[31],> 10%
same,inhibition of growth at 10 µM,[32],> 10%
same,inhibition of growth at 10 µM,[33],> 10%
same,inhibition of growth at 10 µM,[34],> 10%
same,inhibition of growth at 10 µM,[35],> 10%
same,inhibition of growth at 10 µM,[36],> 10%
same,inhibition of growth at 10 µM,[37],> 10%
same,inhibition of growth at 10 µM,[38],> 10%
same,inhibition of growth at 10 µM,[39],> 10%
same,inhibition of growth at 10 µM,[40],> 10%
same,inhibition of growth at 10 µM,[41],> 10%
same,inhibition of growth at 10 µM,[42],> 10%
same,inhibition of growth at 10 µM,[43],> 10%
